This is a sample that favours compounds with a hit; in the whole collection about 4.1% have one here.
KCNQ1 act: potentiators or activators of KCNQ1 channel, primary screen, cell-based, thallium flux, high-throughput | Potassium voltage-gated channel subfamily KQT member 1 (Homo sapiens), P51787 | B-score at 10 µM | 310,000 tested, 0.35% active | CHO-K1 KCNQ1, thallium flux FluxOR fluorescence; stronger effect = higher value | AID 2648, 2010;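 active = fluorescence ratio B-score, a plate-corrected score, at least three library SD, with initial intensity B-score within 5 SD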
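Assay system: stable KCNQ1 CHO-K1 line; medium: assay buffer, equal DMSO in all wells; timing: 90 min dye loading and 20 min compound exposure, both at room temperature; technique: kinetic FluxOR thallium fluorescence, 10-s 1-Hz baseline, 110-s post-stimulus read; read-out basis: B score of baseline-normalized fluorescence ratio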
Cl transport mod: KCC2 cotransporter modulators, thallium flux, primary screen, cell-based, HEK293 KCC2, FluoZin-2 fluorescence, MLSMR | Solute carrier family 12 member 5 (Homo sapiens), Q9H2X9 | KCC2 cells, thallium flux FluoZin-2 fluorescence | B-score of Tl+ flux slope (higher = more flux/activation; lower = inhibition) at 10 µM | 190,000 tested, 2.2% active;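 active = thallium flux slope and its plate-corrected score both differing from the plate sample mean at a set confidence after two filtering rounds, in either direction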;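 also: slope of fluorescence scaled to starting intensity during 10 to 20 s after thallium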
KCNK9 inh: KCNK9 potassium channel inhibitors, primary screen, HEK293 cells, thallium flux. Potassium channel subfamily K member 9 (Homo sapiens), Q9NPC2. FluxOR thallium flux fluorescence; stronger effect = lower value. B-score at 10 µM. 310,000 tested, 1.2% active. AID 488922, 2010;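 active = ratio B-score over 3 SD below the library mean, with starting fluorescence within 5 SD of its mean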;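 also: negative B-score means less thallium flux so channel inhibition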
KCNQ1 block: inhibitors of human KCNQ1 channel, primary screen, cell-based, thallium flux, high-throughput; 310,000 tested, 1.3% active; AID 2642, 2010; B-score at 10 µM; Potassium voltage-gated channel subfamily KQT member 1 (Homo sapiens), P51787; CHO-K1 KCNQ1, FluxOR thallium flux fluorescence; stronger effect = higher value;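 active = compounds whose thallium flux B-score, printed positive for inhibition, exceeds three library SD while starting fluorescence stays within three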;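 also: channel opened by potassium depolarization with thallium stimulus after 20 min compound exposure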
hERG rescue: hERG rescue from dofetilide block, primary screen, cell-based, CHO-hERG, FluxOR thallium flux, dofetilide IC70. activation (rescue from dofetilide block), less the hit threshold, % at 10 µM. AID 1511, 2009. 310,000 tested, 0.51% active. dofetilide IC70 present;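 active = activation above the mean of controls blocked by dofetilide plus 5 SD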;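 also: thallium influx through hERG after potassium depolarization seen as dye fluorescence rise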
Target sequence (Q12809 whole entry, looked up): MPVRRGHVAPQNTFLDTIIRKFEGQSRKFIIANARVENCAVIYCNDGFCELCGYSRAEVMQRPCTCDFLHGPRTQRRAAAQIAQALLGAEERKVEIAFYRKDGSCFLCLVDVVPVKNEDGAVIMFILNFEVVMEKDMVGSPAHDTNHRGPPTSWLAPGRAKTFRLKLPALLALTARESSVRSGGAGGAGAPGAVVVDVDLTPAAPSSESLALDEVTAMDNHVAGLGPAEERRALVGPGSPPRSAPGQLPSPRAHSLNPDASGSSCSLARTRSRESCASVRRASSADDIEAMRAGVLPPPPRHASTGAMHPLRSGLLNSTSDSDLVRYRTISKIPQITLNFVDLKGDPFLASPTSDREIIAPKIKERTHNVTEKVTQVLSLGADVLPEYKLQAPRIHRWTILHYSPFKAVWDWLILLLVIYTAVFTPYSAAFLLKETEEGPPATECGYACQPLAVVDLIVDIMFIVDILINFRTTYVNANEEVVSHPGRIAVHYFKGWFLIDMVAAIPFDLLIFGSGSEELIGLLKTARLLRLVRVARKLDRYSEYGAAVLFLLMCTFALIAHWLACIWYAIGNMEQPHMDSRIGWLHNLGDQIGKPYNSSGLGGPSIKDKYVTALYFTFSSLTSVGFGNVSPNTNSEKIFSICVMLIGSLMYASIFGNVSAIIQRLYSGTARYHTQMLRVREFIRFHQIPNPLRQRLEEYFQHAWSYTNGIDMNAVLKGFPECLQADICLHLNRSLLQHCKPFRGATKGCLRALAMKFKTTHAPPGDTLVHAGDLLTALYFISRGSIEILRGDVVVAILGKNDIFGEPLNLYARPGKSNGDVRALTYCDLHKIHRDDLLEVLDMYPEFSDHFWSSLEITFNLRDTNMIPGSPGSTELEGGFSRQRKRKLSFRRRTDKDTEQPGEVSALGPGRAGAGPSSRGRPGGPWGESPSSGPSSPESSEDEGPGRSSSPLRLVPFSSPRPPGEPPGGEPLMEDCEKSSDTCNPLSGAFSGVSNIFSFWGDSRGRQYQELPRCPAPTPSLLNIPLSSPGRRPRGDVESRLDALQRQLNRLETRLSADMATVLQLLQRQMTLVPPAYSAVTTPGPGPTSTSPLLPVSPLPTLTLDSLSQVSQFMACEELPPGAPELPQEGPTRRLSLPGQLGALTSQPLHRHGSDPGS
KCNK3 block: human KCNK3 channel inhibitors, primary screen, CHO cells, FluxOR thallium flux, B-score | Potassium channel subfamily K member 3 (Homo sapiens), O14649 | FluxOR fluorescence; stronger effect = lower value | B-score at 10 µM | 340,000 tested, 0.84% active | AID 602410, 2012;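 active = B-score under library mean minus 4 SD, starting fluorescence ratio at most library mean plus 5 SD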;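 also: more negative B-score means stronger inhibition of thallium flux through KCNK3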
The depositor's hits bear a star; i = inactive; / = no result shown.

SMILES	KCNQ1 act	Cl transport mod	KCNK9 inh	KCNQ1 block	hERG rescue	KCNK3 block
Cc1c(/C=C(\C#N)C(=O)NCc2ccccc2)cc(C#N)n1C	i	/	i	i	-3	i
COc1ccccc1NC(=O)c1cnc(SCC(=O)NCCc2ccccc2)n(C)c1=O	i	/	i	i	-10	i
COc1cccc(-c2nc(SCC(=O)Nc3nc(-c4ccccc4)c(C)s3)[nH]c(=O)c2C#N)c1	i	-3	i	i	-22	i
CCOC(=O)C1=CN(CC)CCC1=O	/	/	/	/	/	i
CN(C)S(=O)(=O)c1ccc(C(=O)Nc2ccc3nc(N4CCOCC4)sc3c2)cc1	/	/	/	/	/	i
CCN1C(=O)/C(=C/c2cn(-c3ccccc3)nc2-c2cccnc2)SC1=S	/	/	/	/	/	-10*
CCOC(=O)c1sc(NC(=O)c2cc(-c3ccccc3C)nc3ccccc23)c(C#N)c1C	i	-4.6	i	10*	-28	i
Cc1ccc(C(=O)C(C)OC(=O)c2ccc(Cl)nc2)cc1 (centres undefined)	i	/	i	i	-5	i
CCOC(=O)N1CCC(NC(=O)c2cc(COc3ccccc3SC)on2)CC1	i	/	i	i	-10	i
Cc1ccc(-c2nc3cccnc3o2)cc1NC(=O)COc1ccc(C(C)(C)C)cc1	i	/	i	9*	-6	i
CCN(CC)c1ccc(C(=O)NC(=S)N2CCN(Cc3ccc4c(c3)OCO4)CC2)cc1	i	17*	i	i	-8	i
Cc1ccc(N(CC(=O)Nc2cc(Cl)ccc2Oc2ccccc2)S(C)(=O)=O)cc1C	i	0.62	-7.5*	i	-6	i
CCOc1ccc(CCNC(=O)c2cccc(S(=O)(=O)N3CCN(C(C)=O)CC3)c2)cc1OCC	i	/	i	i	-6	i
COCCNC(=O)Cn1ccc2cc(S(=O)(=O)N3CCCCC3)ccc21	i	/	i	i	-4	i
O=C(CSc1ncnc2sc3c(c12)CCC3)NCC1CCCO1 (centres undefined)	i	/	i	i	-6	i
COc1ccc(/C=C2\SC(=S)N(NS(=O)(=O)c3ccc(C)cc3)C2=O)c(OC)c1	i	/	i	i	-9	i
CCN(CC)CCSc1nc2ccccc2n1Cc1ccccc1	i	/	i	i	-13	i
N#C/C(=C\c1ccc(N2CCOCC2)o1)C(=O)NC1CCCCC1	i	-4.4	i	9*	-26	i
O=C(N/N=C/c1coc2ccccc2c1=O)c1cccc([N+](=O)[O-])c1	i	-1	i	7*	-8	i
CN(C(=O)c1cccc(NC(=O)Cc2cccc([N+](=O)[O-])c2)c1)C1CCCC1	/	/	/	/	/	i
Cc1cccc(N(Cc2ccccc2)C(=O)c2ccccc2S(C)(=O)=O)c1	i	/	i	i	-12	i
Nc1nonc1C(=O)NCCNC(=O)c1ccc(Cl)c(Cl)c1	i	/	i	i	-6	i
C1CCC(C(CC2CCCCN2)C2CCCCC2)CC1 (centres undefined)	i	-0.22	i	7*	-19	i
COC(=O)C1=C(C(=O)OC)C(c2cc(Br)ccc2O)c2sc(=O)[nH]c2S1 (centres undefined)	/	-5.9*	/	/	/	i
C#CCOCCOCCOCCNc1nc(N2CCN(C(=O)[C@H](CCCCN)n3cc(C(N)COC(=O)C(F)(F)F)nn3)CC2)nc(N2CCN(C(=O)[C@H](CCCCN)n3cc(C(N)CC(C)C)nn3)CC2)n1 (some centres undefined)	/	0.76	/	/	/	/
SMILES	KCNQ1 act	Cl transport mod	KCNK9 inh	KCNQ1 block	hERG rescue	KCNK3 block
O=C(Nc1ccc(Cl)c(Cl)c1)Nc1ccc(Br)cc1F	i	1.4	i	7*	-29	i
O=C(O)c1ccc(N2CC3CC(C2)c2cccc(=O)n2C3)c(NC(=S)Nc2ccc(Br)cc2)c1 (centres undefined)	i	0.66	i	6*	-18	i
COc1cccc(N2C(=O)Nc3ccc(Br)cc3C2(O)C(=O)NCCCOC(C)C)c1 (centres undefined)	i	/	i	i	-11	i
S=C(NCCCc1ccccc1)Nc1ccccc1	i	/	i	i	-5	i
CCC1(C(=O)O)NC(c2cc(OC)ccc2O)C2C(=O)N(Cc3ccccc3)C(=O)C21 (centres undefined)	i	-0.68	i	i	5.5*	i
O=C(COc1ccccc1[N+](=O)[O-])OCC(=O)c1ccc(Br)s1	/	/	/	/	/	i
COc1ccc(OC)c(NC(=O)COC(=O)COc2c(Cl)cc(Cl)c3ccc(C)nc23)c1	i	/	i	i	-7	i
Cc1ccc(-n2cc(CCCCCCCCC(=O)O)nn2)cc1	i	/	i	i	-6	i
CC(C)(C)c1cc(O)c(C(C)(C)C)cc1O	8*	/	-8.5*	i	-9	/
COc1ccc(Nc2nc(Cl)nc(N3CCN(c4ccc(OC)cc4)CC3)n2)cc1	i	0.39	i	i	-39	/
Cc1ncsc1C(=O)N1N=C2/C(=C/c3ccccc3)CCCC2C1c1ccccc1 (centres undefined)	i	/	-7.6*	7*	-17	i
O=C(Nc1cccc(S(=O)(=O)N2CCCCC2)c1)c1cc2ccccc2o1	/	/	/	/	/	-11*
Cc1cccc(C(C)C)c1NC(=O)COC(=O)c1cccc(S(=O)(=O)N2CCc3ccccc3C2)c1	i	0.19	i	i	-7	i
Cc1ccccc1C(=O)N1CCC(C(=O)Nc2nc3ccc(F)cc3s2)CC1	i	/	i	i	-25	i
O=C(NCC1CCCO1)c1cccc(S(=O)(=O)Nc2ccc(SC(F)F)cc2)c1 (centres undefined)	/	/	/	/	/	i
CCOC(=O)c1c(NC(=S)NC)sc2c1CC(C)(C)SC2	71*	37*	i	i	44*	i
N#CC1=C(N)NC(SCC(=O)O)=C(C#N)C12CCCC2	i	-0.62	i	i	-13	i
NC(N)=N/N=C/c1ccc(OCc2ccccc2)c(OCc2ccccc2)c1	i	/	i	6*	-18	i
CCN(CCn1cccn1)C(=O)c1cc(COc2c(F)cccc2F)on1	i	-1.5	i	i	-8	i
CC(C)[C@H](NC(=O)OC(C)(C)C)c1nnc(SCC(=O)Nc2ccc(Br)cc2)o1	i	-0.3	i	6*	-19	i

Compound activity: PubChem BioAssay, several laboratories
